Results from different studies.
Each line is one published result; the experiments were not run side by side.
Tspo: Translocator protein (Tspo, Rattus norvegicus, UniProt P16257)
ADRA1A: Alpha-1A adrenergic receptor (ADRA1A, Homo sapiens, UniProt P35348)
HRH2: Histamine H2 receptor (HRH2, Homo sapiens, UniProt P25021)

| SMILES | target | assay | Ki [nM] |
| --- | --- | --- | --- |
| CCNc1nc(C#Cc2ccccc2)nc2c1ncn2[C@H]1[C@H](O)[C@H](O)[C@@H]2C[C@@H]21 | Tspo | ligand displacement, radioligand | > 10000 |
| CC1(C)C=Cc2c(cc3oc(-c4ccccc4)c(O)c(=O)c3c2O)O1 | Peroxisome proliferator-activated receptor delta (PPARD, Homo sapiens, UniProt Q03181) | ligand displacement, TR-FRET | 1300 |
| CNC(=O)[C@@]12C[C@@H]1[C@@H](n1cnc3c(NC)nc(C#Cc4ccc(Cl)s4)nc31)[C@H](O)[C@@H]2O | Tspo | cell-free assay, radioligand | 859 |
| COc1ccccc1N1CCN(CCCCN2CCc3ccccc3C2=O)CC1 | ADRA1A | ligand displacement, radioligand | 11.1 |
| CNc1nc(C#Cc2ccc(Cl)s2)nc2c1ncn2[C@H]1[C@H](O)[C@H](O)[C@]2(C(=O)OCCC3CCCCC3)C[C@H]12 | Tspo | ligand displacement, radioligand | > 10000 |
| COc1cccc(OC)c1OCCNCC1COc2ccccc2O1 (stereo not shown) | ADRA1A | ligand displacement, radioligand | 0.18 |
| CNc1nc2cc(OCCCCN3CCC(c4cccc(Cl)c4Cl)CC3)ccc2s1 | HRH2 | ligand displacement, radioligand | 330 |
| CNC(=O)[C@@]12C[C@@H]1[C@@H](n1ccc3c(NC)ncnc31)[C@H](O)[C@@H]2O | Tspo | ligand displacement, radioligand | > 10000 |
| CCCCN1CCC(COC(=O)c2ccc(N)c(OCF)c2)CC1 | ADRA1A | cell-free assay, radioligand | > 10000 |
| CCc1nc2cc(OCCCCN3CCC(c4cccc(Cl)c4Cl)CC3)ccc2s1 | HRH2 | ligand displacement, radioligand | 2100 |
| O=C(O)c1cc(O)c2c(c1)C(=O)c1cc(O)cc(O)c1C2=O | Amine oxidase [flavin-containing] A (MAOA, Homo sapiens, UniProt P21397) | enzyme activity, inhibitor | 38600 |
| CC[Si](C#Cc1ccc2c(c1)C=C([N+](=O)[O-])C(C(F)(F)F)O2)(CC)CC (stereo not shown) | Tspo | cell-free assay, radioligand | 500 |
| CNc1nc(C#Cc2ccc(Cl)s2)nc2c1ncn2[C@@H]1O[C@H](C(=O)OC)[C@@H](O)[C@H]1O | Tspo | ligand displacement, radioligand | > 10000 |
| O=C1c2ccccc2CCN1CCCCN1CCN(c2cccc(Cl)c2Cl)CC1 | ADRA1A | ligand displacement, radioligand | 117 |
| CNC(=O)[C@@]12C[C@@H]1[C@@H](n1cnc3c(NC)nc(C#Cc4ccc(Br)s4)nc31)[C@H](O)[C@@H]2O | Tspo | ligand displacement, radioligand | > 10000 |
| Oc1cccc(Nc2nc(-c3ccc(F)cc3F)cs2)c1 | Kappa-type opioid receptor (Oprk1, Rattus norvegicus, UniProt P34975) | cell-free assay, radioligand | 2200 |
